Bioassay records from PubChem BioAssay.
A selection: hits, their analogues and other compounds. The true share with any hit is near 4.7%.
m5-HT2A agonist – mouse HTR2A agonism via beta-arrestin recruitment | activation, % at 7.6 µM | CHO-K1 mHTR2A beta-arrestin complementation, luminescence; percent of 30 µM serotonin response | hit rate 0.66% among 360,000 | AID 624169 | P35363;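 active means activation above a run cutoff, the mean activation of all tested compounds plus 3 SD, cut at about 14% in these data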;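 further: 0% = plate median of compound wells and 100% = 30 µM serotonin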
Target sequence (P35363 whole entry, looked up): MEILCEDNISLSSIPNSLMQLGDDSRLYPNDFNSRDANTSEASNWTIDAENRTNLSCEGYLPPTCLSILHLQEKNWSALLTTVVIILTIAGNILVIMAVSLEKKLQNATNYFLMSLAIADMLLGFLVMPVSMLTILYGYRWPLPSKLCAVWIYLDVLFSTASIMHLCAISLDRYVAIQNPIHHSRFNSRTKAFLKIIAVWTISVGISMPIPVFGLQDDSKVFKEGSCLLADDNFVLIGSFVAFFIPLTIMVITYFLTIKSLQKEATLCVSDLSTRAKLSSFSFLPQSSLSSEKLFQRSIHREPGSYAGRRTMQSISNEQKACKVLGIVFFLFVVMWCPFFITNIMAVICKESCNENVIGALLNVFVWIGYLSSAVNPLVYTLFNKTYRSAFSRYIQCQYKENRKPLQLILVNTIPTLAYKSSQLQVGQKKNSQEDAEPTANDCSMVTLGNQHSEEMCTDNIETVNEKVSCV
MC4R antag cAMP – antagonists of human melanocortin 4 receptor (MC4R) | hit rate 0.48% among 360,000 | MC4R-expressing cells, MTII-stimulated cAMP, LANCE TR-FRET | inhibition, % at 6.5 µM | AID 540295;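 active means inhibition above its plate's cutoff, the mean of tested wells on that plate plus 3 SD, cut at about 29% in these data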;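 further: 0% = Melanotan II alone and 100% = Melanotan II plus saturating MCL0020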
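Material: human MC4R-expressing U2OS cells. Probe or stimulus: Melanotan II challenge. Dosing: 6.5 µM single dose. Times: 30-min compound, 1-h challenge, 1-h detection, room temperature. Technique: TR-FRET with Eu-cAMP and labeled anti-cAMP, 671 nm. Replication: singlicate.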
MC4R ag barr – human MC4R agonism via beta-arrestin; P32245; U2OS MC4R beta-arrestin complementation, luminescence; percent of melanotan II response, DMSO zero; activation, % at 8.9 µM; hit rate 0.98% among 360,000; AID 540308;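 active means activation above a per-plate cutoff, the mean activation of sample wells on that plate plus 3 SD, cut at about 8% in these data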
GAA850 FXN act – activators of GAA850 frataxin (FXN) promoter. HEK293 lucGAA850 FXN promoter luciferase reporter, 24 h; percent of 10 µM SAHA response. hit rate 0.56% among 360,000. activation, % at 6 µM. AID 540364;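 active means activation above the average of all compounds screened plus 3 SD, cutoff fixed separately per campaign, cut at about 7.5% in these data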;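 further: 0% = DMSO wells and 100% = 10 µM SAHA wells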
AHR act – activators of human aryl hydrocarbon receptor | P35869 | AHR-responsive luciferase reporter cells, luminescence | activation, % at 5 µM | hit rate 2.5% among 320,000; in the data active means activation above about 47%;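 further: 0% = vehicle wells and 100% = reference agonist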
GAA30 FXN cntr – activates GAA30 frataxin promoter, counter-screen for GAA850 activators; shares compounds with GAA850 FXN act; hit rate 66% among 1,900; activation, % at 6 µM; HEK293 lucGAA30 FXN promoter luciferase, 24 h; DMSO = 0%, 5 µM ipriflavone = 100%; AID 588350;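 active means mean activation above the mean of solvent-only control wells plus 3 SD, cut at about 22% in these data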;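 further: counterscreen of GAA850 promoter hits where activity marks nonselective or luminescence artifacts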
FXN GAA850 conf – GAA850 FXN promoter activation confirmation; hit rate 86% among 1,900; shares compounds with GAA850 FXN act; HEK293 lucGAA850 FXN promoter luciferase reporter, 24 h; 100% = activation by SAHA; AID 588351; activation, % at 6 µM;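 active means mean activation above a set limit taken from the primary screen, cut at about 8% in these data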;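 further: 0% = DMSO wells and 100% = 10 µM SAHA wells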
* = called active by the depositor.

How did COc1ccccc1NCCC(=O)OCC(=O)Nc1ccccc1Cl do in these assays?
m5-HT2A agonist: 1; MC4R antag cAMP: 0; MC4R ag barr: -3; GAA850 FXN act: 0; AHR act: 1

Results for CCOC(=O)/C(=N\Nc1ccc(OC)cc1)c1csc(Nc2ccccc2)n1 ?
m5-HT2A agonist: 5; MC4R antag cAMP: 18; MC4R ag barr: 1; GAA850 FXN act: 11*; AHR act: 9; GAA30 FXN cntr: 38*; FXN GAA850 conf: 25*

Results for O=C1C2CCCN2C(=O)N1CCN1CCN(c2ccccc2)CC1 (stereo not drawn) ?
m5-HT2A agonist: 0; MC4R antag cAMP: 5; MC4R ag barr: -1; GAA850 FXN act: -2; AHR act: 0

How did COc1cc(OC)cc(-c2c(-c3cccs3)c3cc(Br)ccc3n2C)c1 do in these assays?
m5-HT2A agonist: 3; MC4R antag cAMP: -9; MC4R ag barr: 0; GAA850 FXN act: 1; AHR act: 32

Results for CC1CC1C(=O)OCC(=O)NNC(=O)c1ccc([N+](=O)[O-])cc1 (stereo not drawn) ?
m5-HT2A agonist: 8; MC4R antag cAMP: 0; MC4R ag barr: -1; GAA850 FXN act: 2; AHR act: -1

What do the screens show for `O=C(Nc1cccc(Br)c1)c1ccc(CSc2ccccc2)cc1`?
m5-HT2A agonist: -5; MC4R antag cAMP: 0; MC4R ag barr: 3; GAA850 FXN act: 1; AHR act: 0

Results for CCn1c(-c2ccccc2)csc1=Nc1ccc(O)cc1 ?
m5-HT2A agonist: -4; MC4R antag cAMP: -3; MC4R ag barr: -2; GAA850 FXN act: 9.3*; AHR act: 9; GAA30 FXN cntr: 99*; FXN GAA850 conf: 37*

How did CC1(c2ccc3c(c2)OCCO3)NC(=O)N(CC(=O)Nc2ccccc2)C1=O (stereo not drawn) do in these assays?
m5-HT2A agonist: 4; MC4R antag cAMP: -2; MC4R ag barr: -1; GAA850 FXN act: 1; AHR act: 1

What do the screens show for `Cc1cccnc1C(NC(=O)C1CCN(Cc2ccc(Cl)cc2)CC1)c1ccc(F)cc1` (stereo not drawn)?
m5-HT2A agonist: -5; MC4R antag cAMP: 6; MC4R ag barr: 1; GAA850 FXN act: -1

How did Cc1ccc2nc(NC(=O)COC(=O)c3ccc(Br)o3)sc2c1 do in these assays?
m5-HT2A agonist: -6; MC4R antag cAMP: 15; MC4R ag barr: 2; GAA850 FXN act: 9.4*; AHR act: 16; GAA30 FXN cntr: 88*; FXN GAA850 conf: 28*

What do the screens show for `CCCCn1nnc(NC(=O)c2cc3ccccc3o2)n1`?
m5-HT2A agonist: -2; MC4R antag cAMP: -5; MC4R ag barr: -2; GAA850 FXN act: 8.4*; AHR act: 2; GAA30 FXN cntr: 82*; FXN GAA850 conf: 26*

How did Cc1ccsc1C(=O)N1CCc2ccccc2C1 do in these assays?
m5-HT2A agonist: 3; MC4R antag cAMP: 4; MC4R ag barr: 1; GAA850 FXN act: 8.4*; AHR act: 11; GAA30 FXN cntr: 43*; FXN GAA850 conf: 15*

How did Cc1ccc(CN2CCCC2(C)C(=O)NC(C)C)cc1 (stereo not drawn) do in these assays?
m5-HT2A agonist: 1; MC4R antag cAMP: 0; MC4R ag barr: -1; GAA850 FXN act: 1

What do the screens show for `O=C1OCCN1C(=O)[C@H]1[C@H](c2ccccc2)C(c2ccccc2)=NN1c1ccc(Br)cc1`?
m5-HT2A agonist: -3; MC4R antag cAMP: 16; MC4R ag barr: 1; GAA850 FXN act: -1

Results for COc1cc(C(=O)Oc2c(CN3CCOCC3)cc(Cl)c3cccnc23)cc(OC)c1OC ?
m5-HT2A agonist: -19; MC4R antag cAMP: 4; MC4R ag barr: -1; GAA850 FXN act: 18*; AHR act: 9; GAA30 FXN cntr: -27; FXN GAA850 conf: 24*

Results for Cc1ccc(NC(=O)CCc2nnc3ccc(N4CCOCC4)nn23)cc1C ?
m5-HT2A agonist: 7; MC4R antag cAMP: -9; MC4R ag barr: 1; GAA850 FXN act: 13*; AHR act: 3; GAA30 FXN cntr: 11; FXN GAA850 conf: 3

How did O=c1c(O)c(-c2ccccc2)oc2ccccc12 do in these assays?
m5-HT2A agonist: 5; MC4R antag cAMP: 1; MC4R ag barr: -1; GAA850 FXN act: 8.7*; GAA30 FXN cntr: 55*; FXN GAA850 conf: 18*
